These results are taken from ChEMBL document CHEMBL4145652, “Chemoenzymatic Synthesis and Pharmacological Characterization of Functionalized Aspartate Analogues As Novel Excitatory Amino Acid Transporter Inhibitors” (J Med Chem, 2018).

Common to all, as to type: cell-based
The target in assay [1] is T1, Excitatory amino acid transporter 3 (Homo sapiens, UniProt P43005).
T1 sequence (P43005 whole entry): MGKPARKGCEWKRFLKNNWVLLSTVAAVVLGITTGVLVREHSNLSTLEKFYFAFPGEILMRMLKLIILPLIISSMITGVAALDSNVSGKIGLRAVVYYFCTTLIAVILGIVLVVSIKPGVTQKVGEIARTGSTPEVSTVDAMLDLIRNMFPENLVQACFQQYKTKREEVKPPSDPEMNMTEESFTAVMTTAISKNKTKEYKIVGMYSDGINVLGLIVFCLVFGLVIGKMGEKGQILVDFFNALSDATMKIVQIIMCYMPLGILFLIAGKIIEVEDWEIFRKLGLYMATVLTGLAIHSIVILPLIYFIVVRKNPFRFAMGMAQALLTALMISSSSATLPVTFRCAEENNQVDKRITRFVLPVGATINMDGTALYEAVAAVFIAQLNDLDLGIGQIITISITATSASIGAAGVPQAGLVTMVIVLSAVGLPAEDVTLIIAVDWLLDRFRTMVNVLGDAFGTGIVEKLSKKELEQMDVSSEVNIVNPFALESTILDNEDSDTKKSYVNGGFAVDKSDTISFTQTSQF
The assay can be described thus: Inhibition of human EAAT3 expressed in HEK293 cells assessed as reduction in [3H]-D-Asp uptake incubated for 4 mins by scintillation counting method. The method in brief:
(§1)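 HEK293 cells stably expressing human EAAT1, EAAT2 or EAAT3 were plated 16–24 h before the assay. Cells were washed and incubated with 100 nM [3H]-D-Asp plus graded compound concentrations in HBSS/20 mM HEPES/CaCl2/MgCl2, pH 7.4, for 4 min at 37 °C. Uptake was in the linear range at this time. Cells were washed ice-cold and counted by scintillation. IC50 came from a Hill-equation fit. Three or four independent assays in duplicate.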

Assay [2] has as its target T2, Excitatory amino acid transporter 3 (Homo sapiens) (UniProt P43005).
T2 sequence (whole entry): T1 sequence (P43005 whole entry)
The assay can be described thus: Potency index, ratio of IC50 for NBI59159 to IC50 for test compound for inhibition of human EAAT3 expressed in HEK293 cells assessed as reduction in [3H]-D-Asp uptake incubated for 4 mins by scintillation counting method.

The target in assay [3] is T3, Excitatory amino acid transporter 2 (Homo sapiens, UniProt P43004). The assay can be described thus: Inhibition of human EAAT2 expressed in HEK293 cells assessed as reduction in [3H]-D-Asp uptake incubated for 4 mins by scintillation counting method. Particulars: read-out: IC50. The method in brief:
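HEK293 cells stably expressing human EAAT1, EAAT2 or EAAT3 were plated 16–24 h before the assay. Cells were washed and incubated with 100 nM [3H]-D-Asp plus graded compound concentrations in HBSS/20 mM HEPES/CaCl2/MgCl2, pH 7.4, for 4 min at 37 °C. Uptake was in the linear range at this time. Nonspecific uptake was defined with 3 mM L-Glu. Cells were washed ice-cold and counted by scintillation. IC50 came from a Hill-equation fit. Three or four independent assays in duplicate.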

Assay [4] concerns the target T3, Excitatory amino acid transporter 2. The assay can be described thus: Potency index, ratio of IC50 for DL-TBOA to IC50 for test compound for inhibition of human EAAT2 expressed in HEK293 cells assessed as reduction in [3H]-D-Asp uptake incubated for 4 mins by scintillation counting method. The method in brief: (§2)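 Stable HEK293 lines expressing human transporter, plated on poly-D-lysine 16–24 h before assay. Washed cells were given HBSS/20 mM HEPES/1 mM CaCl2/1 mM MgCl2, pH 7.4, with 100 nM [3H]-D-Asp plus graded inhibitor for 4 min at 37 °C. Nonspecific uptake was taken with 3 mM L-Glu. IC50 came from a Hill fit; index = DL-TBOA IC50 ÷ test IC50. Three or four independent runs in duplicate.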

Assay [5] deals with T4, Excitatory amino acid transporter 1 (Homo sapiens, UniProt P43003). The assay can be described thus: Inhibition of human EAAT1 expressed in HEK293 cells assessed as reduction in [3H]-D-Asp uptake incubated for 4 mins by scintillation counting method. The method in brief: as §1
T4 sequence (P43003 whole entry): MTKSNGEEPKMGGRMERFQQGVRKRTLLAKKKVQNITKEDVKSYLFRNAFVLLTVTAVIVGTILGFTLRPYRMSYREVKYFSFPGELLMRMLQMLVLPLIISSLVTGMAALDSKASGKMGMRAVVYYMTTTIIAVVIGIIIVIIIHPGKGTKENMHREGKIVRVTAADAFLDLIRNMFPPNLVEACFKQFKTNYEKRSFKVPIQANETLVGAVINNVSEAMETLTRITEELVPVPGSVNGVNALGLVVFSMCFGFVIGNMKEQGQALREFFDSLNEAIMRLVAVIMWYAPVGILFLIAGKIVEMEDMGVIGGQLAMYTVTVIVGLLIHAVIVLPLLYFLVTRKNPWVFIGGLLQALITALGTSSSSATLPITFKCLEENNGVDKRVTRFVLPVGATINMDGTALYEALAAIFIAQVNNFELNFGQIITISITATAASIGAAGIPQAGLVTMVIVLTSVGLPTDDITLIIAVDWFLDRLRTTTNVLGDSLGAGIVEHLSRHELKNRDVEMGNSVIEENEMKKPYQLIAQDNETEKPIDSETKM
Assay [6] concerns the target T3, Excitatory amino acid transporter 2. The assay can be described thus: Potency index, ratio of IC50 for NBI59159 to IC50 for test compound for inhibition of human EAAT2 expressed in HEK293 cells assessed as reduction in [3H]-D-Asp uptake incubated for 4 mins by scintillation counting method.
Assay [7] has as its target T5, Excitatory amino acid transporter 4 (Rattus norvegicus, UniProt O35921).
T5 sequence (O35921 whole entry): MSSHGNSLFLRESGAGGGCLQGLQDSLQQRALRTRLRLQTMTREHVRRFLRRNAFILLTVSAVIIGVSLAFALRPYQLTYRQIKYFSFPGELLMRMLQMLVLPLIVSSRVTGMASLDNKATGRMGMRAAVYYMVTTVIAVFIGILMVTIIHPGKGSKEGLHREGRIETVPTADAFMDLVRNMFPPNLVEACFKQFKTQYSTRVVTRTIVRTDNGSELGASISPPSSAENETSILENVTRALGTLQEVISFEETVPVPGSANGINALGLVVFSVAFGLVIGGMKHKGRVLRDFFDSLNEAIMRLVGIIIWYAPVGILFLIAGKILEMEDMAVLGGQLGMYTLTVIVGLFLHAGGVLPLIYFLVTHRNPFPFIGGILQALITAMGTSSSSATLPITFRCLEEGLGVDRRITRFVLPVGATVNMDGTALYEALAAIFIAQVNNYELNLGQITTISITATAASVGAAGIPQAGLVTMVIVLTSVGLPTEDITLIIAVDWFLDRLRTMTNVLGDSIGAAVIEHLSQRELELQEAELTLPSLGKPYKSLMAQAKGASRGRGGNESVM
The assay can be described thus: Inhibition of rat EAAT4 expressed in tsA201 cells assessed as reduction in [3H]-D-Asp uptake incubated for 4 mins by scintillation counting method. Particulars: read-out: IC50. The method in brief: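 Rat EAAT4 stably expressed in tsA201 cells, induced with 1 μg/mL tetracycline during overnight plating. [3H]-D-Asp (100 nM) uptake with graded compound concentrations ran for 4 min at 37 °C in HEPES-buffered HBSS, pH 7.4. Uptake was linear at this time. Nonspecific uptake was defined by 3 mM L-Glu. Read-out by scintillation counting. IC50 came from a Hill-equation fit. Three or four independent assays in duplicate.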

The target in assay [8] is T4, Excitatory amino acid transporter 1. The assay can be described thus: Potency index, ratio of IC50 for NBI59159 to IC50 for test compound for inhibition of human EAAT1 expressed in HEK293 cells assessed as reduction in [3H]-D-Asp uptake incubated for 4 mins by scintillation counting method.
Assay [9] addresses T6, Excitatory amino acid transporter 4 (Rattus norvegicus) (UniProt O35921).
T6 sequence (whole entry): T5 sequence (O35921 whole entry)
The assay can be described thus: Potency index, ratio of IC50 for DL-TBOA to IC50 for test compound for inhibition of rat EAAT4 expressed in tsA201 cells assessed as reduction in [3H]-D-Asp uptake incubated for 4 mins by scintillation counting method. The method in brief: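 Stable rat EAAT4 tsA201 line induced with 1 µg/mL tetracycline on plating, 16–24 h before assay. Uptake used 100 nM [3H]-D-Asp with graded inhibitor in HEPES-buffered HBSS, pH 7.4, for 4 min at 37 °C. 3 mM L-Glu defined nonspecific uptake. Scintillation counts were Hill-fitted for IC50; index = DL-TBOA IC50 ÷ test IC50. Three or four independent runs in duplicate.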

The target of assay [10] is T2, Excitatory amino acid transporter 3 (Homo sapiens). The assay can be described thus: Potency index, ratio of IC50 for DL-TBOA to IC50 for test compound for inhibition of human EAAT3 expressed in HEK293 cells assessed as reduction in [3H]-D-Asp uptake incubated for 4 mins by scintillation counting method. Put shortly:
as §2

Assay [11] deals with T4, Excitatory amino acid transporter 1. The assay can be described thus: Potency index, ratio of IC50 for DL-TBOA to IC50 for test compound for inhibition of human EAAT1 expressed in HEK293 cells assessed as reduction in [3H]-D-Asp uptake incubated for 4 mins by scintillation counting method. The method in brief:
as §2

T3 sequence (P43004 whole entry): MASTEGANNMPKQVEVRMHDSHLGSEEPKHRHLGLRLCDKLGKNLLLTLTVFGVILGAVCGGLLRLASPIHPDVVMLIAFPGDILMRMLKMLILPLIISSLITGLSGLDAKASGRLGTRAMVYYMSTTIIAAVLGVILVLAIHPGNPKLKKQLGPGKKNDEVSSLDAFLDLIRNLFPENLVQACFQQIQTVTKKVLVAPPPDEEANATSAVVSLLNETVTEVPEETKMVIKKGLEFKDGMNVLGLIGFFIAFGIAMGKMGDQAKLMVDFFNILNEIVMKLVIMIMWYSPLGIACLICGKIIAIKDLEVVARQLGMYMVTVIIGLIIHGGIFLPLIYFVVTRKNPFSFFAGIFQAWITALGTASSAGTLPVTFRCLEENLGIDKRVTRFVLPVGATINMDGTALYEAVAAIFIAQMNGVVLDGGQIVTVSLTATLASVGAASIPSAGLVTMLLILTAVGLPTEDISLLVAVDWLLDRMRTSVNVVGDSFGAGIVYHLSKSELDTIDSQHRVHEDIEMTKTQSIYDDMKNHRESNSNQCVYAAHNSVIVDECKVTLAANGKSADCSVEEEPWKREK

`N[C@H](C(=O)O)[C@H](OCc1ccccc1)C(=O)Nc1ccc2c(c1)Cc1ccccc1-2`: the IC50 – broadly, the concentration needed to halve the response being measured – in assay [1] was found to be 55 nM; in [3], 47 nM; in assay [5] it was 12 nM; in [7] it was 80 nM. The Ratio IC50 was 1.6 in assay [2]; 40 in [4]; 30 in [6]; 83 in assay [8]; 29 in [9]; 69 in assay [10]. Further, the Ratio IC50 in assay [11] stood at 180.
